In ChEMBL document CHEMBL1649446, “Comparative antipneumococcal activities of sulopenem and other drugs” (2009):
In brackets after ≈: the same amount, converted by molar mass.

Assays:
Assay type in all cases: functional
Streptococcus pneumoniae [1] = experiment: Antimicrobial activity against Streptococcus pneumoniae isolate 2688 by agar dilution method
Summary of the method: (§1)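 Agar dilution MIC on Mueller-Hinton agar with 5% sheep blood, inocula 10^4 CFU/spot; amoxicillin-clavulanate combined 1:2; S. pneumoniae ATCC 49619 quality control each run.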

Streptococcus pneumoniae [2] = experiment: Antimicrobial activity against Streptococcus pneumoniae isolate 3282 by agar dilution method
Streptococcus pneumoniae [3] = experiment: Antimicrobial activity against Streptococcus pneumoniae isolate 1147 by agar dilution method; summary of the method: as §1
Streptococcus pneumoniae [4] = experiment: Antimicrobial activity against Streptococcus pneumoniae isolate 4747 by agar dilution method; summary of the method: as §1
Streptococcus pneumoniae [5] = experiment: Antimicrobial activity against Streptococcus pneumoniae 9 by time-kill analysis
Summary of the method: (§2)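 Time-kill in cation-adjusted Mueller-Hinton broth with 5% lysed horse blood; inocula 5 × 105 to 5 × 10^6 CFU/ml; drugs at MIC, 2× and 4× MIC; 35°C shaking water bath; viable counts at 0, 3, 6, 12 and 24 h. Bactericidal if ≥3 log10 CFU/ml (99.9%) reduction from original inoculum; 90% and 99% killing also scored.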

Streptococcus pneumoniae [6] = experiment: Antimicrobial activity against Streptococcus pneumoniae 19A by agar dilution method; summary of the method: as §1
Streptococcus pneumoniae [7] = experiment: Antimicrobial activity against Streptococcus pneumoniae isolate 1146 by agar dilution method; summary of the method: as §1
Streptococcus pneumoniae [8] = experiment: Antimicrobial activity against Streptococcus pneumoniae isolate 3455 by agar dilution method
Streptococcus pneumoniae [9] = experiment: Antimicrobial activity against Streptococcus pneumoniae 11 by time-kill analysis
Summary of the method: as §2, with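 “12,” for “12 and”, “=” for “if”, “drop” for “reduction”, “90%/99%/99.9%” for “90% and 99%”, “scored per strain.” for “also scored.”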

Streptococcus pneumoniae [10] = experiment: Antimicrobial activity against Streptococcus pneumoniae isolate 3412 by agar dilution method; summary of the method: as §1
Streptococcus pneumoniae [11] = experiment: Antimicrobial activity against Streptococcus pneumoniae isolate 3346 by agar dilution method
Streptococcus pneumoniae [12] = experiment: Antimicrobial activity against Streptococcus pneumoniae isolate 3263 by agar dilution method
Streptococcus pneumoniae [13] = experiment: Antimicrobial activity against Streptococcus pneumoniae isolate 1394 by agar dilution method
Streptococcus pneumoniae [14] = experiment: Antimicrobial activity against Streptococcus pneumoniae 2 by time-kill analysis
Summary of the method: as §2, with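 “12,” for “12 and”, “=” for “if”, “drop” for “reduction”, “90%/99%/99.9%” for “90% and 99%”, “scored per strain.” for “also scored.”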

Streptococcus pneumoniae [15] = experiment: Antimicrobial activity against Streptococcus pneumoniae 8 by time-kill analysis
Summary of the method: as §2, with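 “12,” for “12 and”, “=” for “if”, “drop” for “reduction”, “90%/99%/99.9%” for “90% and 99%”, “scored per strain.” for “also scored.”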

Streptococcus pneumoniae [16] = experiment: Antimicrobial activity against penicillin-intermediate Streptococcus pneumoniae by agar dilution method
Streptococcus pneumoniae [17] = experiment: Antimicrobial activity against Streptococcus pneumoniae 6 by time-kill analysis
Summary of the method: as §2, with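 “12,” for “12 and”, “=” for “if”, “drop” for “reduction”, “90%/99%/99.9%” for “90% and 99%”, “scored per strain.” for “also scored.”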

Streptococcus pneumoniae [18] = experiment: Antimicrobial activity against Streptococcus pneumoniae isolate 3260 by agar dilution method
Streptococcus pneumoniae [19] = experiment: Antimicrobial activity against Streptococcus pneumoniae isolate 37 by agar dilution method; summary of the method: as §1
Streptococcus pneumoniae [20] = experiment: Antimicrobial activity against Streptococcus pneumoniae isolate 3374 by agar dilution method; summary of the method: as §1
Streptococcus pneumoniae [21] = experiment: Antimicrobial activity against penicillin-resistant Streptococcus pneumoniae by agar dilution method; summary of the method: as §1
Streptococcus pneumoniae [22] = experiment: Antimicrobial activity against Streptococcus pneumoniae isolate 33 by agar dilution method; summary of the method: as §1
Streptococcus pneumoniae [23] = experiment: Antimicrobial activity against Streptococcus pneumoniae isolate 1564 by agar dilution method
Streptococcus pneumoniae [24] = experiment: Antimicrobial activity against Streptococcus pneumoniae isolate 3791 by agar dilution method; summary of the method: as §1
Streptococcus pneumoniae [25] = experiment: Antimicrobial activity against Streptococcus pneumoniae isolate 2617 by agar dilution method; summary of the method: as §1
Streptococcus pneumoniae [26] = experiment: Antimicrobial activity against Streptococcus pneumoniae 3 by time-kill analysis
Summary of the method: as §2, with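 “12,” for “12 and”, “=” for “if”, “drop” for “reduction”, “90%/99%/99.9%” for “90% and 99%”, “scored per strain.” for “also scored.”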

Streptococcus pneumoniae [27] = experiment: Antimicrobial activity against Streptococcus pneumoniae isolate 1384 by agar dilution method; summary of the method: as §1
Streptococcus pneumoniae [28] = experiment: Antimicrobial activity against Streptococcus pneumoniae isolate 2880 by agar dilution method; summary of the method: as §1
Streptococcus pneumoniae [29] = experiment: Antimicrobial activity against Streptococcus pneumoniae isolate 3587 by agar dilution method
Streptococcus pneumoniae [30] = experiment: Antimicrobial activity against Streptococcus pneumoniae 4 by time-kill analysis
Summary of the method: as §2, with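 “12,” for “12 and”, “=” for “if”, “drop” for “reduction”, “90%/99%/99.9%” for “90% and 99%”, “scored per strain.” for “also scored.”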

Streptococcus pneumoniae [31] = experiment: Antimicrobial activity against Streptococcus pneumoniae isolate 3458 by agar dilution method
Streptococcus pneumoniae [32] = experiment: Antimicrobial activity against Streptococcus pneumoniae isolate 3681 by agar dilution method; summary of the method: as §1
Streptococcus pneumoniae [33] = experiment: Antimicrobial activity against Streptococcus pneumoniae 5 by time-kill analysis; summary of the method: as §2
Streptococcus pneumoniae [34] = experiment: Antimicrobial activity against Streptococcus pneumoniae 10 by time-kill analysis
Summary of the method: as §2, with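 “12,” for “12 and”, “=” for “if”, “drop” for “reduction”, “90%/99%/99.9%” for “90% and 99%”, “scored per strain.” for “also scored.”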

Streptococcus pneumoniae [35] = experiment: Antimicrobial activity against Streptococcus pneumoniae isolate 2686 by agar dilution method; summary of the method: as §1
Streptococcus pneumoniae [36] = experiment: Antimicrobial activity against Streptococcus pneumoniae 7 by time-kill analysis
Summary of the method: as §2, with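 “12,” for “12 and”, “=” for “if”, “drop” for “reduction”, “90%/99%/99.9%” for “90% and 99%”, “scored per strain.” for “also scored.”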

Streptococcus pneumoniae [37] = experiment: Antimicrobial activity against Streptococcus pneumoniae isolate 1055 by agar dilution method
Streptococcus pneumoniae [38] = experiment: Antimicrobial activity against Streptococcus pneumoniae isolate 1424 by agar dilution method; summary of the method: as §1
Streptococcus pneumoniae [39] = experiment: Antimicrobial activity against penicillin-susceptible Streptococcus pneumoniae by agar dilution method
Streptococcus pneumoniae [40] = experiment: Antimicrobial activity against Streptococcus pneumoniae isolate 1397 by agar dilution method; summary of the method: as §1
Streptococcus pneumoniae [41] = experiment: Antimicrobial activity against Streptococcus pneumoniae isolate 2874 by agar dilution method; summary of the method: as §1
Streptococcus pneumoniae [42] = experiment: Antimicrobial activity against Streptococcus pneumoniae 1 by time-kill analysis; summary of the method: as §2
Streptococcus pneumoniae [43] = experiment: Antimicrobial activity against Streptococcus pneumoniae isolate 4755 by agar dilution method; summary of the method: as §1
Streptococcus pneumoniae [44] = experiment: Antimicrobial activity against Streptococcus pneumoniae isolate 3481 by agar dilution method; summary of the method: as §1
Streptococcus pneumoniae [45] = experiment: Antimicrobial activity against Streptococcus pneumoniae isolate 3275 by agar dilution method; summary of the method: as §1
Streptococcus pneumoniae [46] = experiment: Antimicrobial activity against Streptococcus pneumoniae isolate 24 by agar dilution method
Streptococcus pneumoniae [47] = experiment: Antimicrobial activity against Streptococcus pneumoniae 12 by time-kill analysis
Summary of the method: as §2, with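 “12,” for “12 and”, “=” for “if”, “drop” for “reduction”, “90%/99%/99.9%” for “90% and 99%”, “scored per strain.” for “also scored.”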

For `C[C@@H](O)[C@H]1C(=O)N2C(C(=O)O)=C(S[C@H]3CC[S@@+]([O-])C3)S[C@H]12` [SULOPENEM], the MIC (Streptococcus pneumoniae [1]) was 1 µg/mL (≈ 2.86 µM), the MIC (Streptococcus pneumoniae [2]) was 0.5 µg/mL (≈ 1.43 µM) and the MIC (Streptococcus pneumoniae [3]) was 1 µg/mL (≈ 2.86 µM). It also gave an MIC (Streptococcus pneumoniae [4]) of 0.25 µg/mL (≈ 0.715 µM), an MIC (Streptococcus pneumoniae [5]) of 0.12 µg/mL (≈ 0.343 µM) and an MIC50 (Streptococcus pneumoniae [6]) of 1 µg/mL (≈ 2.86 µM). For the same compound, the MIC90 (Streptococcus pneumoniae [6]) was 2 µg/mL (≈ 5.72 µM), the MIC (Streptococcus pneumoniae [7]) was 1 µg/mL (≈ 2.86 µM) and the MIC (Streptococcus pneumoniae [8]) was 1 µg/mL (≈ 2.86 µM). For the same compound, the MIC (Streptococcus pneumoniae [9]) was 1 µg/mL (≈ 2.86 µM), the MIC (Streptococcus pneumoniae [10]) was 0.125 µg/mL (≈ 0.358 µM) and the MIC (Streptococcus pneumoniae [11]) was 0.5 µg/mL (≈ 1.43 µM). For the same compound, the MIC (Streptococcus pneumoniae [12]) was 0.25 µg/mL (≈ 0.715 µM), the MIC (Streptococcus pneumoniae [13]) was 0.5 µg/mL (≈ 1.43 µM) and the MIC (Streptococcus pneumoniae [14]) was 0.008 µg/mL (≈ 0.0229 µM). For the same compound, the MIC (Streptococcus pneumoniae [15]) was 1 µg/mL (≈ 2.86 µM), the MIC50 (Streptococcus pneumoniae [16]) was 0.06 µg/mL (≈ 0.172 µM) and the MIC90 (Streptococcus pneumoniae [16]) was 0.25 µg/mL (≈ 0.715 µM). For the same compound, the MIC (Streptococcus pneumoniae [17]) was 0.12 µg/mL (≈ 0.343 µM), the MIC (Streptococcus pneumoniae [18]) was 0.5 µg/mL (≈ 1.43 µM) and the MIC (Streptococcus pneumoniae [19]) was 1 µg/mL (≈ 2.86 µM). The MIC (Streptococcus pneumoniae [20]) was 0.25 µg/mL (≈ 0.715 µM), the MIC50 (Streptococcus pneumoniae [21]) was 0.25 µg/mL (≈ 0.715 µM) and the MIC90 (Streptococcus pneumoniae [21]) was 0.5 µg/mL (≈ 1.43 µM). The MIC (Streptococcus pneumoniae [22]) was 1 µg/mL (≈ 2.86 µM), the MIC (Streptococcus pneumoniae [23]) was 0.5 µg/mL (≈ 1.43 µM) and the MIC (Streptococcus pneumoniae [24]) was 0.25 µg/mL (≈ 0.715 µM). It also gave an MIC (Streptococcus pneumoniae [25]) of 0.25 µg/mL (≈ 0.715 µM), an MIC (Streptococcus pneumoniae [26]) of 0.12 µg/mL (≈ 0.343 µM) and an MIC (Streptococcus pneumoniae [27]) of 0.25 µg/mL (≈ 0.715 µM). It also gave an MIC (Streptococcus pneumoniae [28]) of 0.5 µg/mL (≈ 1.43 µM), an MIC (Streptococcus pneumoniae [29]) of 0.25 µg/mL (≈ 0.715 µM) and an MIC (Streptococcus pneumoniae [30]) of 0.5 µg/mL (≈ 1.43 µM). For the same compound, the MIC (Streptococcus pneumoniae [31]) was 1 µg/mL (≈ 2.86 µM), the MIC (Streptococcus pneumoniae [32]) was 0.25 µg/mL (≈ 0.715 µM) and the MIC (Streptococcus pneumoniae [33]) was 1 µg/mL (≈ 2.86 µM). For the same compound, the MIC (Streptococcus pneumoniae [34]) was 0.06 µg/mL (≈ 0.172 µM), the MIC (Streptococcus pneumoniae [35]) was 1 µg/mL (≈ 2.86 µM) and the MIC (Streptococcus pneumoniae [36]) was 1 µg/mL (≈ 2.86 µM). The MIC (Streptococcus pneumoniae [37]) was 0.25 µg/mL (≈ 0.715 µM), the MIC (Streptococcus pneumoniae [38]) was 0.5 µg/mL (≈ 1.43 µM) and the MIC50 (Streptococcus pneumoniae [39]) was 0.008 µg/mL (≈ 0.0229 µM). For the same compound, the MIC90 (Streptococcus pneumoniae [39]) was 0.016 µg/mL (≈ 0.0458 µM), the MIC (Streptococcus pneumoniae [40]) was 0.5 µg/mL (≈ 1.43 µM) and the MIC (Streptococcus pneumoniae [41]) was 1 µg/mL (≈ 2.86 µM). The MIC (Streptococcus pneumoniae [42]) was 0.008 µg/mL (≈ 0.0229 µM), the MIC (Streptococcus pneumoniae [43]) was 0.5 µg/mL (≈ 1.43 µM) and the MIC (Streptococcus pneumoniae [44]) was 0.25 µg/mL (≈ 0.715 µM). The MIC (Streptococcus pneumoniae [45]) was 0.125 µg/mL (≈ 0.358 µM), the MIC (Streptococcus pneumoniae [46]) was 0.5 µg/mL (≈ 1.43 µM) and the MIC (Streptococcus pneumoniae [47]) was 0.5 µg/mL (≈ 1.43 µM).
